Experimental data taken from ChEMBL document CHEMBL5653631, “A Potent and Selective ULK1 Inhibitor Suppresses Autophagy and Sensitizes Cancer Cells to Nutrient Stress” (iScience, 2018).
One block for each compound: values may come before it.

Tests used:
[1] = molecular target: Tyrosine-protein kinase HCK (Homo sapiens) (UniProt P08631); assay: Inhibition of human recombinant HCK at 500 nM in presence of ATP by radiometric assay relative to control
[2] = molecular target: Serine/threonine-protein kinase MARK1 (Homo sapiens) (UniProt Q9P0L2); assay: Inhibition of human recombinant MARK1 at 500 nM in presence of ATP by radiometric assay relative to control
[3] = molecular target: Phosphorylase b kinase gamma catalytic chain, skeletal muscle/heart isoform (Homo sapiens) (UniProt Q16816); assay: Inhibition of human recombinant PHKg1 at 500 nM in presence of ATP by radiometric assay relative to control
[4] = molecular target: T1, G protein-coupled receptor kinase 3 (Homo sapiens) (UniProt P35626); assay: Inhibition of human recombinant BARK2 at 500 nM related to control ULK1
T1 sequence (whole entry): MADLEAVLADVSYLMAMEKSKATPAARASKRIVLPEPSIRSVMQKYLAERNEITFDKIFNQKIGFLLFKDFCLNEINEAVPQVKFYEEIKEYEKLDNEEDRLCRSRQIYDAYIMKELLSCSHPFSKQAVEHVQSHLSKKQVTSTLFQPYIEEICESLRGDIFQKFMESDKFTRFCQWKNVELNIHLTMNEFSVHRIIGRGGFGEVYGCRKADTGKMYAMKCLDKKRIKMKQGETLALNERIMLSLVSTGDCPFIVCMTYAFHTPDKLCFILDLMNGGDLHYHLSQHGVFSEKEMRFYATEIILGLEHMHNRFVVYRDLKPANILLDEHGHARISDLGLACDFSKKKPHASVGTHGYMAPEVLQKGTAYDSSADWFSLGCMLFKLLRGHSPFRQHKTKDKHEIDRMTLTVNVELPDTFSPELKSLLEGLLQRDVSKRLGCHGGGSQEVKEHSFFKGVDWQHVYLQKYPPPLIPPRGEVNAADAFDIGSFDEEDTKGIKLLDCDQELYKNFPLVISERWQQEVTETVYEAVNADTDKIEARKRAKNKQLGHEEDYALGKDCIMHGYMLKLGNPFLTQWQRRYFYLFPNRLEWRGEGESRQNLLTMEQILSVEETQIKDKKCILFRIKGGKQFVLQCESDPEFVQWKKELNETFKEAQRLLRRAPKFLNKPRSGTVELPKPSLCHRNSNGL

[5] = molecular target: Death-associated protein kinase 1 (Homo sapiens) (UniProt P53355); assay: Inhibition of human recombinant DAPK1 at 500 nM related to control ULK1
[6] = molecular target: Tyrosine-protein kinase JAK1 (Homo sapiens) (UniProt P23458); assay: Inhibition of human recombinant JAK1 at 500 nM related to control ULK1
[7] = molecular target: Transcription initiation factor TFIID subunit 1-like (Homo sapiens) (UniProt Q8IZX4); assay: Inhibition of human recombinant TAF1L at 500 nM related to control ULK1
[8] = molecular target: Protein-tyrosine kinase 6 (Homo sapiens) (UniProt Q13882); assay: Inhibition of human recombinant BRK at 15 nM in presence of ATP by radiometric assay relative to control
Outline: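 Part of a radiometric in vitro activity panel of 327 recombinant human kinases. Each kinase was tested in duplicate at one inhibitor concentration. Activity remaining was expressed as a percentage of the vehicle control, and percent inhibition was taken as 100 minus that value.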

[9] = molecular target: Tyrosine-protein kinase JAK1 (Homo sapiens) (UniProt P23458); assay: Inhibition of human recombinant JAK1 at 15 nM in presence of ATP by radiometric assay relative to control
[10] = molecular target: Serine/threonine-protein kinase 33 (Homo sapiens) (UniProt Q9BYT3); assay: Inhibition of human recombinant STK33 at 15 nM in presence of ATP by radiometric assay relative to control
[11] = molecular target: T2, Dual specificity protein kinase TTK (Homo sapiens) (UniProt P33981); assay: Inhibition of human recombinant TTK at 15 nM in presence of ATP by radiometric assay relative to control
T2 sequence (whole entry): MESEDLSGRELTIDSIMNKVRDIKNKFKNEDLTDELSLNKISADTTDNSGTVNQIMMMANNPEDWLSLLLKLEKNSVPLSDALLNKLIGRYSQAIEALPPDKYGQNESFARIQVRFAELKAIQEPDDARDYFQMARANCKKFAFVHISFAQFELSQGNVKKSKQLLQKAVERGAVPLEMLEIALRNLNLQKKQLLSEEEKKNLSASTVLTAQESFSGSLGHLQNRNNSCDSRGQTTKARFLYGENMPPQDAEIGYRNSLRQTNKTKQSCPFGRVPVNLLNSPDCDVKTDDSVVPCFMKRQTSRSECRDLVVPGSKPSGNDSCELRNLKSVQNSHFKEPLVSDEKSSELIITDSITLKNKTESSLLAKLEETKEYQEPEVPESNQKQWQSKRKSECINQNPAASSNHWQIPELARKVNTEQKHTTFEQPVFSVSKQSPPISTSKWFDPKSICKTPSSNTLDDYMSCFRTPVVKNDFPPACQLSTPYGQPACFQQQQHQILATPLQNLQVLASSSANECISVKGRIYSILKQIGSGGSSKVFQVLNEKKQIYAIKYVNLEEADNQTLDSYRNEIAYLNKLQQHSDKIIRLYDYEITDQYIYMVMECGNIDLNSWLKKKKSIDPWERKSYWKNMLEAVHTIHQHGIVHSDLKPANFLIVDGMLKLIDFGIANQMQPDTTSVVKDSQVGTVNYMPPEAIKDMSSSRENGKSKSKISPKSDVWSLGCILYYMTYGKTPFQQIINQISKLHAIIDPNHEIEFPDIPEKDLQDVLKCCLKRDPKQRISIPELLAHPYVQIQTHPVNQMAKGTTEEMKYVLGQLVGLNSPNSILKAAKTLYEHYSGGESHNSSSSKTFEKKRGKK

[12] = molecular target: Tyrosine-protein kinase Fyn (Homo sapiens) (UniProt P06241); assay: Inhibition of human recombinant FYN at 40 nM in presence of ATP by radiometric assay relative to control
[13] = molecular target: T3, Testis-specific serine/threonine-protein kinase 1 (Homo sapiens) (UniProt Q9BXA7); assay: Inhibition of human recombinant TSSK1 at 40 nM in presence of ATP by radiometric assay relative to control
T3 sequence (whole entry): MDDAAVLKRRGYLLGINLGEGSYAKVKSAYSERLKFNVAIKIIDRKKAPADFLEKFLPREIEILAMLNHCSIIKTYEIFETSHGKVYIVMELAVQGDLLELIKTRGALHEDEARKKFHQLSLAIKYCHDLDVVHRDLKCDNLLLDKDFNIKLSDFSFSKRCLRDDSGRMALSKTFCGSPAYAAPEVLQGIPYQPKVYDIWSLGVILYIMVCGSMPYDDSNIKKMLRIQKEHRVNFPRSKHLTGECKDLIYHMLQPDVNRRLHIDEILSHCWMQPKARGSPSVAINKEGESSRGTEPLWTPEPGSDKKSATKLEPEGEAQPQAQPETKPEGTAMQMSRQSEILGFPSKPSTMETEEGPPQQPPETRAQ

[14] = molecular target: Fibroblast growth factor receptor 3 (Homo sapiens) (UniProt P22607); assay: Inhibition of human recombinant FGFR3 at 40 nM related to control ULK1
Fibroblast growth factor receptor 3 (Homo sapiens), sequence (P22607 23-806 limits assumed): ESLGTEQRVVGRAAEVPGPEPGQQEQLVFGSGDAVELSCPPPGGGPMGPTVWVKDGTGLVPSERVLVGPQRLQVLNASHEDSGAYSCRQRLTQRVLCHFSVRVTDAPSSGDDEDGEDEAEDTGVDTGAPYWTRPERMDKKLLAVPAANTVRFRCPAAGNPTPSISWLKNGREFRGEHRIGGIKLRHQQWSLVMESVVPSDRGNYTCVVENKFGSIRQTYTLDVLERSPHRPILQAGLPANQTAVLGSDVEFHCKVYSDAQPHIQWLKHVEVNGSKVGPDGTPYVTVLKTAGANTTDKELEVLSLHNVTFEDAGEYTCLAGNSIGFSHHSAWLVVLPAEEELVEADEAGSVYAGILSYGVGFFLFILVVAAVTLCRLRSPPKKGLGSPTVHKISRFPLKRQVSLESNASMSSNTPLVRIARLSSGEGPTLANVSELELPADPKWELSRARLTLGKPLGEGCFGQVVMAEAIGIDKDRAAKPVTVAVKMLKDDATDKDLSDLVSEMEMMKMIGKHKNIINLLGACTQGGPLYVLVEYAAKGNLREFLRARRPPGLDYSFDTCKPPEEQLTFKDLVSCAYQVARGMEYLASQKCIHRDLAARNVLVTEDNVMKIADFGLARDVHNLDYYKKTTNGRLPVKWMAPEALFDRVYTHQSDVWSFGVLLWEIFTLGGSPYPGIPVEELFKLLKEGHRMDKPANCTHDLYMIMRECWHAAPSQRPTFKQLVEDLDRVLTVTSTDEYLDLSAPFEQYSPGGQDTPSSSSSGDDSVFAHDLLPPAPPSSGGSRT

Tyrosine-protein kinase JAK1 (Homo sapiens), sequence (P23458 whole entry): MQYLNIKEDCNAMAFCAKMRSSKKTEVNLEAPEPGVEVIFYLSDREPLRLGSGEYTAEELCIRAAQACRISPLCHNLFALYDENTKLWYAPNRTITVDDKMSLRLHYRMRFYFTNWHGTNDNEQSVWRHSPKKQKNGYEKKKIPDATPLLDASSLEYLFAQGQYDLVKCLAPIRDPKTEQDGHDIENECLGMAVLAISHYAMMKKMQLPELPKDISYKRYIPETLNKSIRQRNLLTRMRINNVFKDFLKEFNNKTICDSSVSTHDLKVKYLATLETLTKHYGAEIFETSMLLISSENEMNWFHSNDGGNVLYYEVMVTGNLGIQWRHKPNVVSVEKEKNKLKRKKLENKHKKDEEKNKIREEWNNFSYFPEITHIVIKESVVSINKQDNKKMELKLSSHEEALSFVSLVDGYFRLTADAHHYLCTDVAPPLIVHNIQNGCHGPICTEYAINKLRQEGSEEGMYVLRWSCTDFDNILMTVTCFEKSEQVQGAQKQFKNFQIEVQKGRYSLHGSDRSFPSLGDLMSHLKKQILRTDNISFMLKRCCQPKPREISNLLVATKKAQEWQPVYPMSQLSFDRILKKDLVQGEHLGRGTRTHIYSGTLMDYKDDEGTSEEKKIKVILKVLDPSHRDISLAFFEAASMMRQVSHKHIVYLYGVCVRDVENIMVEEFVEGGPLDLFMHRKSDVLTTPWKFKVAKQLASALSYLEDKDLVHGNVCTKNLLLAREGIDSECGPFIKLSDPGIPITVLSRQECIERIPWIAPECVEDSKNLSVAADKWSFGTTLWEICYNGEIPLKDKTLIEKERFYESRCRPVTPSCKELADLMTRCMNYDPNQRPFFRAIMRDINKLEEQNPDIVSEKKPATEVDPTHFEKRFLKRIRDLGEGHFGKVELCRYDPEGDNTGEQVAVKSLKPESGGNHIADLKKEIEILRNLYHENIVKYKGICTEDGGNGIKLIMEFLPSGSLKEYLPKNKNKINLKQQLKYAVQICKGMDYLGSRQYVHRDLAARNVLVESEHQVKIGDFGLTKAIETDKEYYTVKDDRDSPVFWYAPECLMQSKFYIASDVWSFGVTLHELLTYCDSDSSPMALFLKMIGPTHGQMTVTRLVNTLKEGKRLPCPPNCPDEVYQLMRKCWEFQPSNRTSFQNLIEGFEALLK
Phosphorylase b kinase gamma catalytic chain, skeletal muscle/heart isoform (Homo sapiens), sequence (Q16816 whole entry, looked up, canonical isoform): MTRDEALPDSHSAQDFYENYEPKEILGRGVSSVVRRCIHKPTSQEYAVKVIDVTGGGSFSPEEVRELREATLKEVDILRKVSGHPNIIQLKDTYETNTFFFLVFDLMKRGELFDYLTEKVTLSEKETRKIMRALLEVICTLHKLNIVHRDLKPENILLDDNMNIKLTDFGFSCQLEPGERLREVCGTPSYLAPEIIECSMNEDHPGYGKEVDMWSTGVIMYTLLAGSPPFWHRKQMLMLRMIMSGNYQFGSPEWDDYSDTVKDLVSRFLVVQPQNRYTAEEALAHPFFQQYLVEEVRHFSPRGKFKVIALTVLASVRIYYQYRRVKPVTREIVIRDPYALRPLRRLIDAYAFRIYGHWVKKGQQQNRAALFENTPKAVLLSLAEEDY
Death-associated protein kinase 1 (Homo sapiens), sequence (P53355 whole entry, looked up): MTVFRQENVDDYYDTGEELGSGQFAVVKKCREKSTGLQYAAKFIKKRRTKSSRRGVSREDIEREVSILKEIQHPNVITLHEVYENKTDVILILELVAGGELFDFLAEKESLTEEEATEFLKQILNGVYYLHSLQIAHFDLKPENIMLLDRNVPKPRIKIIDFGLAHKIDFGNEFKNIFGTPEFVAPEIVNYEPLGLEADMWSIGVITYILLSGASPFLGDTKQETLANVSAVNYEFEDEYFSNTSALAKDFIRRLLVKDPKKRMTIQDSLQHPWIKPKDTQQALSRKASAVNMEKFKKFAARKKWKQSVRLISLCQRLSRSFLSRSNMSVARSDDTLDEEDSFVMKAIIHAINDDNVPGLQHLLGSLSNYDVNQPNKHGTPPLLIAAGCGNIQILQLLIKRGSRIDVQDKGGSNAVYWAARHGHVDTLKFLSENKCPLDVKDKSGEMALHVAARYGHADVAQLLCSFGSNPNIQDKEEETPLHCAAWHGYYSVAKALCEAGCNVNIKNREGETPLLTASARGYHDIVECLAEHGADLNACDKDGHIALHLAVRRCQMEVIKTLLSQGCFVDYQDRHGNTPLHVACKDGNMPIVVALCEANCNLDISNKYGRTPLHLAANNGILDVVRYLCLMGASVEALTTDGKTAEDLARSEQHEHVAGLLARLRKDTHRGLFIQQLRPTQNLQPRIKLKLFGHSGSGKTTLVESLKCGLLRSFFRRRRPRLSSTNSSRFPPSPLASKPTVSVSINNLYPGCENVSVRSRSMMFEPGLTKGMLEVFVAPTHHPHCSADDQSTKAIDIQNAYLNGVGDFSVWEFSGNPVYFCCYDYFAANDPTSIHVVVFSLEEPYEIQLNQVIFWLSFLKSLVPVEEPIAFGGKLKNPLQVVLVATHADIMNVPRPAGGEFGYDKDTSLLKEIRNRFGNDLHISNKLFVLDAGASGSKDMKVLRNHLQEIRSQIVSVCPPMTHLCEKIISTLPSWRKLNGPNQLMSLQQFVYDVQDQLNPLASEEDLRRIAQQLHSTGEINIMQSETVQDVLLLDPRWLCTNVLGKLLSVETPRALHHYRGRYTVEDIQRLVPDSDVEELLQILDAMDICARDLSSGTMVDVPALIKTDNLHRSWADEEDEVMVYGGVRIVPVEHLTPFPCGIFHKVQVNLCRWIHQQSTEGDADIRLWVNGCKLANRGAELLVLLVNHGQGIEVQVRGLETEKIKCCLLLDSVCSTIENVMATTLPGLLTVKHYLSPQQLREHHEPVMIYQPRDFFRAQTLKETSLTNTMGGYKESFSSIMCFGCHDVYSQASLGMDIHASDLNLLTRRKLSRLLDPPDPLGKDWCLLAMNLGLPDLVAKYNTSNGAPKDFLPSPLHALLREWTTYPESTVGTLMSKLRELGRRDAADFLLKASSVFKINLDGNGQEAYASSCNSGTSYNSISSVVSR
Protein-tyrosine kinase 6 (Homo sapiens), sequence (Q13882 whole entry, looked up): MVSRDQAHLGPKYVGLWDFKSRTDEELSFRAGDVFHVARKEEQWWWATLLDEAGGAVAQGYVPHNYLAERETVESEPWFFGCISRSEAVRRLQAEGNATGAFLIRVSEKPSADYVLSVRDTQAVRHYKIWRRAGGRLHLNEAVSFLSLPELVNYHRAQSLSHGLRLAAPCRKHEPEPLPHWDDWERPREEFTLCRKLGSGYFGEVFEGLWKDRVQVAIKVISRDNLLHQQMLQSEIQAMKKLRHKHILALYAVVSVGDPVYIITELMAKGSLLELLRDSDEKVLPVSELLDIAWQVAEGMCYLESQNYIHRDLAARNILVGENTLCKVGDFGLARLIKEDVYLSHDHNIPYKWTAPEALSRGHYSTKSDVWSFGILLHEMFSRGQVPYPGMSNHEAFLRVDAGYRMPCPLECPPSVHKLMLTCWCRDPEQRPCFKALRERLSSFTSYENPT
Serine/threonine-protein kinase 33 (Homo sapiens), sequence (Q9BYT3 whole entry, looked up): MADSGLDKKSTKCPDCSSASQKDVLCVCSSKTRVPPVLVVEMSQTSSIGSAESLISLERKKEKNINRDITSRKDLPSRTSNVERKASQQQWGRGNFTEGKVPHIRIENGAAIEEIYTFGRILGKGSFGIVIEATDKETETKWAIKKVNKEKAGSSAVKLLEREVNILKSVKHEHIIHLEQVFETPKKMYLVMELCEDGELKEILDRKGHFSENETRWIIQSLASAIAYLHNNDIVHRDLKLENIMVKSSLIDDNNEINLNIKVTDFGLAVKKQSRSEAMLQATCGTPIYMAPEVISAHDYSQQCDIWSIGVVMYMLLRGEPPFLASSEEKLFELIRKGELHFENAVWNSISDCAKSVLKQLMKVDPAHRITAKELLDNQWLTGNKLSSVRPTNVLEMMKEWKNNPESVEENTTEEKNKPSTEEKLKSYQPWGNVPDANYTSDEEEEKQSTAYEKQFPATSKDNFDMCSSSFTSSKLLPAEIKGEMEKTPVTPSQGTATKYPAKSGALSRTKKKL

inhibition [1]: 17%
inhibition [2]: 54%
inhibition [3]: 23%
fold change (FC) [4]: 0.09
fold change (FC) [6]: 0.53
fold change (FC) [7]: 0
Compound: CNC(=O)c1ccccc1Oc1nc(Nc2cc(OC)c(OC)c(OC)c2)ncc1Br
fold change (FC) [5]: 0

inhibition [8]: 8%
inhibition [9]: 0%
inhibition [10]: 16%
inhibition [11]: 22%
Compound: CC(C)[C@H](NC(=O)c1cc(-c2cnn3cc(-c4ccc(OCCN5CCCCC5)cc4)cnc23)cs1)C(F)(F)F

inhibition [12]: 0%
inhibition [13]: 0%
fold change (FC) [14]: 0
Compound: O=C(N[C@@H](C1CC1)C(F)(F)F)c1cc(-c2cnn3cc(-c4ccc(F)cc4)cnc23)cs1
